Tests used:
Carbonic anhydrase 9 = Carbonic anhydrase 9 (Homo sapiens, UniProt Q16790); assay: Inhibition of carbonic anhydrase 9 (unknown origin) preincubated for 15 mins by stopped flow CO2 hydration assay
Carbonic anhydrase 12 = Carbonic anhydrase 12 (Homo sapiens, UniProt O43570)
HT-29 [1] = assay: Cytotoxicity against human HT-29 cells assessed as reduction in cell viability after 48 hrs under normoxic conditions by MTT assay; assay type: functional, cell-based; settings: for IC50: HT-29, 48 h
Summary of the method: (§1)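 Cells cultured in high-glucose DMEM with 20% FBS at 37 °C and 5% CO2, seeded at 1x10^4/well, then dosed 24 h later (0–200 μM) for 48 h. Hypoxia: 1% O2, 5% CO2, balance N2 in a hypoxic workstation; normoxia: 20% O2 in air, 5% CO2. MTT (1 mg/ml) for 30 min at 37 °C, formazan dissolved in DMSO, A550. Untreated control set to 100%; quadruplicates, ≥3 cell batches, mean ± S.E.M.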

MDA-MB-231 [2] = assay: Cytotoxicity against human MDA-MB-231 cells assessed as reduction in cell viability after 48 hrs under normoxic conditions by MTT assay; assay type: functional, cell-based; settings: for IC50: MDA-MB-231, 48 h; summary of the method: as §1
PC-3 [3] = assay: Cytotoxicity against human PC3 cells assessed as reduction in cell viability after 48 hrs under normoxic conditions by MTT assay; assay type: functional, cell-based; settings: for IC50: PC-3, 48 h; summary of the method: as §1
HT-29 [4] = assay: Cytotoxicity against human HT-29 cells assessed as reduction in cell viability after 48 hrs under hypoxic conditions by MTT assay; assay type: functional, cell-based; settings: for IC50: HT-29, 48 h; summary of the method: as §1
MDA-MB-231 [5] = assay: Cytotoxicity against human MDA-MB-231 cells assessed as reduction in cell viability after 48 hrs under hypoxic conditions by MTT assay; assay type: functional, cell-based; settings: for IC50: MDA-MB-231, 48 h; summary of the method: as §1
PC-3 [6] = assay: Cytotoxicity against human PC3 cells assessed as reduction in cell viability after 48 hrs under hypoxic conditions by MTT assay; assay type: functional, cell-based; settings: for IC50: PC-3, 48 h; summary of the method: as §1
MDA-MB-231 [7] = assay: Cytotoxicity against human MDA-MB-231 cells assessed as cell viability at 200 uM after 48 hrs under hypoxic conditions by MTT assay (reference value: 100%); assay type: functional; settings: MDA-MB-231, 48 h, read-out: Activity; summary of the method: as §1
MDA-MB-231 [8] = assay: Cytotoxicity against human MDA-MB-231 cells assessed as cell viability at 30 uM after 48 hrs under normoxic conditions by MTT assay (reference value: 100%); assay type: functional; settings: MDA-MB-231, 48 h, read-out: Activity; summary of the method: as §1
MDA-MB-231 [9] = assay: Cytotoxicity against human MDA-MB-231 cells assessed as cell viability at 100 uM after 48 hrs under normoxic conditions by MTT assay (reference value: 100%); assay type: functional; settings: MDA-MB-231, 48 h, read-out: Activity; summary of the method: as §1
MDA-MB-231 [10] = assay: Cytotoxicity against human MDA-MB-231 cells assessed as cell viability at 200 uM after 48 hrs under normoxic conditions by MTT assay (reference value: 100%); assay type: functional; settings: MDA-MB-231, 48 h, read-out: Activity; summary of the method: as §1
MDA-MB-231 [11] = assay: Cytotoxicity against human MDA-MB-231 cells assessed as cell viability at 100 uM after 48 hrs under hypoxic conditions by MTT assay (reference value: 100%); assay type: functional; settings: MDA-MB-231, 48 h, read-out: Activity; summary of the method: as §1
MDA-MB-231 [12] = assay: Cytotoxicity against human MDA-MB-231 cells assessed as cell viability at 30 uM after 48 hrs under hypoxic conditions by MTT assay (reference value: 100%); assay type: functional; settings: MDA-MB-231, 48 h, read-out: Activity; summary of the method: as §1
PC-3 [13] = assay: Cytotoxicity against human PC3 cells assessed as cell viability at 30 uM after 48 hrs under normoxic conditions by MTT assay (reference value: 100%); assay type: functional; settings: PC-3, 48 h, read-out: Activity; summary of the method: as §1
PC-3 [14] = assay: Cytotoxicity against human PC3 cells assessed as cell viability at 100 uM after 48 hrs under normoxic conditions by MTT assay (reference value: 100%); assay type: functional; settings: PC-3, 48 h, read-out: Activity; summary of the method: as §1
PC-3 [15] = assay: Cytotoxicity against human PC3 cells assessed as cell viability at 200 uM after 48 hrs under normoxic conditions by MTT assay (reference value: 100%); assay type: functional; settings: PC-3, 48 h, read-out: Activity; summary of the method: as §1
PC-3 [16] = assay: Cytotoxicity against human PC3 cells assessed as cell viability at 30 uM after 48 hrs under hypoxic conditions by MTT assay (reference value: 100%); assay type: functional; settings: PC-3, 48 h, read-out: Activity; summary of the method: as §1
PC-3 [17] = assay: Cytotoxicity against human PC3 cells assessed as cell viability at 100 uM after 48 hrs under hypoxic conditions by MTT assay (reference value: 100%); assay type: functional; settings: PC-3, 48 h, read-out: Activity; summary of the method: as §1
PC-3 [18] = assay: Cytotoxicity against human PC3 cells assessed as cell viability at 200 uM after 48 hrs under hypoxic conditions by MTT assay (reference value: 100%); assay type: functional; settings: PC-3, 48 h, read-out: Activity; summary of the method: as §1
HT-29 [19] = assay: Cytotoxicity against human HT-29 cells assessed as cell viability at 30 uM after 48 hrs under normoxic conditions by MTT assay (reference value: 100%); assay type: functional; settings: for viability at 30 µM: Homo sapiens, HT-29, 48 h, read-out: Activity; summary of the method: as §1
HT-29 [20] = assay: Cytotoxicity against human HT-29 cells assessed as cell viability at 100 uM after 48 hrs under normoxic conditions by MTT assay (reference value: 100%); assay type: functional; settings: for viability at 100 µM: Homo sapiens, HT-29, 48 h, read-out: Activity; summary of the method: as §1
HT-29 [21] = assay: Cytotoxicity against human HT-29 cells assessed as cell viability at 200 uM after 48 hrs under normoxic conditions by MTT assay (reference value: 100%); assay type: functional; settings: for viability at 200 µM: Homo sapiens, HT-29, 48 h, read-out: Activity; summary of the method: as §1
HT-29 [22] = assay: Cytotoxicity against human HT-29 cells assessed as cell viability at 30 uM after 48 hrs under hypoxic conditions by MTT assay (reference value: 100%); assay type: functional; settings: for viability at 30 µM: Homo sapiens, HT-29, 48 h, read-out: Activity; summary of the method: as §1
HT-29 [23] = assay: Cytotoxicity against human HT-29 cells assessed as cell viability at 100 uM after 48 hrs under hypoxic conditions by MTT assay (reference value: 100%); assay type: functional; settings: for viability at 100 µM: Homo sapiens, HT-29, 48 h, read-out: Activity; summary of the method: as §1
HT-29 [24] = assay: Cytotoxicity against human HT-29 cells assessed as cell viability at 200 uM after 48 hrs under hypoxic conditions by MTT assay (reference value: 100%); assay type: functional; settings: for viability at 200 µM: Homo sapiens, HT-29, 48 h, read-out: Activity; summary of the method: as §1

Carbonic anhydrase 12, sequence (O43570 whole entry): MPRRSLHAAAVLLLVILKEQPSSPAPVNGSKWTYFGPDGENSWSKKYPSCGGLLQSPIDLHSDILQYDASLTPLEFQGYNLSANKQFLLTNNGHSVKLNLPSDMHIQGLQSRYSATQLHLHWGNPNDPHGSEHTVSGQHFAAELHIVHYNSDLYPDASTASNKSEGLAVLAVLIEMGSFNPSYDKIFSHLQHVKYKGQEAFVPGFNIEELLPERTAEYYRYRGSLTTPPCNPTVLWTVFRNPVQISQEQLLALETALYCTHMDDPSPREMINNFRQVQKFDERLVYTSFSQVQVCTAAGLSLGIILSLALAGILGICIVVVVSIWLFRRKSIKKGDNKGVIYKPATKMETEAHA

SMILES | Ki (Carbonic anhydrase 9) [µM] | Ki (Carbonic anhydrase 12) [µM] | viability at 200 µM (MDA-MB-231 [7]) [%] | viability at 30 µM (MDA-MB-231 [8]) [%] | viability at 100 µM (MDA-MB-231 [9]) [%] | viability at 200 µM (MDA-MB-231 [10]) [%] | viability at 100 µM (MDA-MB-231 [11]) [%] | viability at 30 µM (MDA-MB-231 [12]) [%] | viability at 30 µM (PC-3 [13]) [%] | viability at 100 µM (PC-3 [14]) [%] | viability at 200 µM (PC-3 [15]) [%] | viability at 30 µM (PC-3 [16]) [%] | viability at 100 µM (PC-3 [17]) [%] | viability at 200 µM (PC-3 [18]) [%] | viability at 30 µM (HT-29 [19]) [%] | viability at 100 µM (HT-29 [20]) [%] | viability at 200 µM (HT-29 [21]) [%] | viability at 30 µM (HT-29 [22]) [%] | viability at 100 µM (HT-29 [23]) [%] | viability at 200 µM (HT-29 [24]) [%] | other results
CC(=O)OC[C@@H]1O[C@@H](OC(C)=O)[C@@H](NC(=O)Nc2cc(S(N)(=O)=O)cc([N+](=O)[O-])c2O)[C@H](OC(C)=O)[C@H]1OC(C)=O | 0.29 | 0.79 | 65.9 | 100 | 111 | 103 | 90.7 | 99.5 | 59.6 | 67.5 | 68.3 | 91.5 | 85.2 | 70.6 | 111 | 100 | 103 | 95.6 | 79.8 | 84.8 | Activity (HT-29 [1]): Dose-dependent effect; IC50 (HT-29 [1]): > 200 µM; Activity (MDA-MB-231 [2]): Dose-dependent effect; IC50 (MDA-MB-231 [2]): > 200 µM; Activity (PC-3 [3]): Dose-dependent effect; IC50 (PC-3 [3]): > 200 µM; Activity (HT-29 [4]): Dose-dependent effect; IC50 (HT-29 [4]): > 200 µM; Activity (MDA-MB-231 [5]): Dose-dependent effect; IC50 (MDA-MB-231 [5]): > 200 µM; Activity (PC-3 [6]): Dose-dependent effect; IC50 (PC-3 [6]): > 200 µM
NS(=O)(=O)c1ccc(NC(=O)Nc2ccc(F)cc2)cc1 [SLC-0111] | – | – | 103 | 83.4 | 86.6 | 56.9 | 107 | 103 | 109 | 109 | 83.1 | 90.8 | 106 | 95.8 | 62.4 | 50.3 | 35.6 | 85.3 | 71.5 | 56.4 | –
Cc1cc(C)[n+](-c2cc(S(N)(=O)=O)cc([N+](=O)[O-])c2O)c(C)c1.[O-][Cl+3]([O-])([O-])[O-] | 0.15 | 0.22 | 98.3 | 40.7 | 2.9 | 4 | 111 | 98.9 | 77.4 | 58 | 50.3 | 97.7 | 104 | 88.9 | 101 | 97.2 | 89.4 | 72.2 | 62.5 | 59.4 | Activity (HT-29 [1]): Dose-dependent effect; IC50 (HT-29 [1]): > 200 µM; Activity (MDA-MB-231 [2]): Dose-dependent effect; IC50 (MDA-MB-231 [2]): < 30 µM; Activity (PC-3 [3]): Dose-dependent effect; IC50 (PC-3 [3]): 140 µM; Activity (HT-29 [4]): Dose-dependent effect; IC50 (HT-29 [4]): > 200 µM; Activity (MDA-MB-231 [5]): Dose-dependent effect; IC50 (MDA-MB-231 [5]): > 200 µM; Activity (PC-3 [6]): Dose-dependent effect; IC50 (PC-3 [6]): > 200 µM
Nc1cc(S(N)(=O)=O)cc([N+](=O)[O-])c1O | 0.21 | 0.2 | 60.2 | 93 | 81.4 | 78.8 | 72.8 | 81.3 | 69.7 | 91.8 | 92.3 | 81.8 | 58.4 | 55.3 | 95.7 | 107 | 105 | 108 | 93.2 | 100 | Activity (HT-29 [1]): Dose-dependent effect; IC50 (HT-29 [1]): > 200 µM; Activity (MDA-MB-231 [2]): Dose-dependent effect; IC50 (MDA-MB-231 [2]): > 200 µM; Activity (PC-3 [3]): Dose-dependent effect; IC50 (PC-3 [3]): > 200 µM; Activity (HT-29 [4]): Dose-dependent effect; IC50 (HT-29 [4]): > 200 µM; Activity (MDA-MB-231 [5]): Dose-dependent effect; IC50 (MDA-MB-231 [5]): > 200 µM; Activity (PC-3 [6]): Dose-dependent effect; IC50 (PC-3 [6]): > 200 µM
NS(=O)(=O)c1cc(NC(=O)N[C@@H]2C(O)O[C@@H](CO)[C@H](O)[C@H]2O)c(O)c([N+](=O)[O-])c1 (some centres not stated) | 0.17 | 0.16 | – | – | – | – | – | – | – | – | – | – | – | – | – | – | – | – | – | – | –
CC(=O)Nc1nnc(S(N)(=O)=O)s1 [ACETAZOLAMIDE] | – | – | – | – | – | – | – | – | – | – | – | – | – | – | – | – | – | – | – | – | Activity (HT-29 [19]): 96.9%; Activity (HT-29 [20]): 100.7%; Activity (HT-29 [21]): 96.9%; Activity (HT-29 [22]): 107.6%; Activity (HT-29 [23]): 101.7%; Activity (HT-29 [24]): 90.9%

— ChEMBL document CHEMBL4261658, “4-Hydroxy-3-nitro-5-ureido-benzenesulfonamides Selectively Target the Tumor-Associated Carbonic Anhydrase Isoforms IX and XII Showing Hypoxia-Enhanced Antiproliferative Profiles” (J Med Chem, 2018)
